MsrA inhibitor – bovine MsrA inhibition; AID 651718; inhibition, % at 15.5 µM; purified bovine MsrA, absorbance read-out; hit rate 0.75% among 360,000; in the data active = inhibition above about 4.5%
GalR3 antagonist – blocks the human galanin receptor 3. HEK293 GalR3-CNG cAMP membrane potential fluorescence; galR3 body fused to GalR1 C-terminus. O60755. AID 651719. hit rate 0.44% among 360,000. inhibition, % at 3 µM;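 active = inhibition above the screen-wide average plus 3 SD, cut at about 13% in these data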;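 also: forskolin and galanin both at EC90 stimulate the cells; cAMP rise reported by CNG channel membrane potential dye signal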
Target sequence (O60755 1-299 limits assumed): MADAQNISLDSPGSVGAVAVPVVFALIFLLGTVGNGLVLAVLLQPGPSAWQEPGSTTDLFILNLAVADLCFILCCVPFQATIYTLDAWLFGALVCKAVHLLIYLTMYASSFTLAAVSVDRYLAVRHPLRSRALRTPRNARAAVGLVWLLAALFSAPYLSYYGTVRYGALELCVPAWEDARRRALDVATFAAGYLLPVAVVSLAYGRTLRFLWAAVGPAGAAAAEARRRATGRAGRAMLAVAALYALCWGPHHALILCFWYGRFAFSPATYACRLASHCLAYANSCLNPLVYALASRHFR
NadD block – blocks S. aureus nicotinate mononucleotide adenylyltransferase. purified NadD enzyme, colorimetric absorbance read-out. hit rate 0.78% among 360,000. inhibition, % at 20 µM; in the data active = inhibition above about 26%
NR2E3 ag-1 – agonists of human NR2E3 nuclear receptor | Q9Y5X4 | CHO-S Gal4-NCOR/VP16-NR2E3 two-hybrid, luciferase | inhibition of corepressor binding, % at 3.98 µM | hit rate 0.35% among 360,000;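 active = inhibition above the mean of all tested compounds plus 3 SD, cut at about 70% in these data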;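 also: higher means lower luciferase signal from less NR2E3 corepressor binding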
Target sequence (Q9Y5X4 whole entry, looked up, the tested form may be a part): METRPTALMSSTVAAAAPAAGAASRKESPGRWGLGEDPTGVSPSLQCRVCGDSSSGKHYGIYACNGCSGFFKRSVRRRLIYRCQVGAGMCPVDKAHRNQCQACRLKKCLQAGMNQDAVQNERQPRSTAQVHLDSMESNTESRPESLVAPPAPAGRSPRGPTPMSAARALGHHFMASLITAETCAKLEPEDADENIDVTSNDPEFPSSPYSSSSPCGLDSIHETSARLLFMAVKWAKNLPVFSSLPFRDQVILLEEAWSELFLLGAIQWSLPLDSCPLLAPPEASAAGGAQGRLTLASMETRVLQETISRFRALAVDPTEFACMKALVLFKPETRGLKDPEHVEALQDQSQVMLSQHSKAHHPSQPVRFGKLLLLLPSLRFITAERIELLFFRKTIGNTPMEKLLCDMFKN
NR2E3 ag-2 – activates human photoreceptor nuclear receptor NR2E3; Q9Y5X4; GST-NR2E3/biotin-RetCOR TR-FRET, 1536-well; hit rate 0.12% among 320,000; inhibition of corepressor binding, % at 4.78 µM;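 active = percent inhibition above the cutoff of mean plus 3 SD of all tested compounds, set per screening campaign, cut at about 20% in these data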
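Material – GST-tagged NR2E3 plus biotinylated RetCOR corepressor · Quantity – NR2E3 fusion 1.35 nM · Times – 5 h incubation at 4 °C · Medium – pH 7.5 Tris-based buffer · Technique – TR-FRET, Eu(K)-anti-GST donor, streptavidin-D2 acceptor, ex 340, em 617/671 nm · Benchmarks – high control biotin, low control 0.6% DMSO · Format – 1536-well plates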
bovine MsrA act – activates bovine MsrA enzyme; purified bovine MsrA, absorbance read-out; activation, % at 10.6 µM; hit rate 0.3% among 360,000; AID 602163; in the data active = activation above about 7.5%
NR2E3 agonist cf – NR2E3 (human) agonism, confirmation | shares compounds with NR2E3 ag-2 | cell-free NR2E3 corepressor release, TR-FRET, 5 h | activation (reported as inhibition), % at 3.98 µM | hit rate 39% among 360; in the data active = activation above about 20%
PPARg-NCOR2 ctr – releases PPARgamma from NCOR2 in NR2E3 counter-screen. shares compounds with NR2E3 ag-2. TR-FRET PPARg-NCOR2 coregulator interaction, biochemical. inhibition, % at 3.98 µM. hit rate 45% among 360. AID 504787; in the data active = inhibition above about 20%
Hits are given with their value. Rows were chosen to be rich in hits. Some 2.5% of all compounds tested hit in one or more screens of this group.

How did COc1cccc(NC(=S)Nc2cc(C)cc(C)n2)c1 do in these assays?
MsrA inhibitor: inactive; GalR3 antagonist: inactive; NadD block: inactive; NR2E3 ag-1: inactive; NR2E3 ag-2: 31; bovine MsrA act: inactive; NR2E3 agonist cf: 30; PPARg-NCOR2 ctr: 39

How did Cc1ccc(C(=O)C2=C(O)C(=O)N(c3ncccn3)C2c2ccc(Cl)cc2)o1 (stereo unspecified) do in these assays?
MsrA inhibitor: inactive; GalR3 antagonist: inactive; NadD block: inactive; NR2E3 ag-1: inactive; NR2E3 ag-2: 26; bovine MsrA act: inactive; NR2E3 agonist cf: inactive; PPARg-NCOR2 ctr: inactive

Results for COc1ccc(CCN2CC(C(=O)O)CC2=O)cc1 (stereo unspecified) ?
MsrA inhibitor: inactive; GalR3 antagonist: inactive; NadD block: inactive; NR2E3 ag-1: inactive; NR2E3 ag-2: inactive; bovine MsrA act: inactive

What do the screens show for `CC(C)(C)NC(=O)/C=C/c1cccs1`?
MsrA inhibitor: inactive; GalR3 antagonist: inactive; NadD block: inactive; NR2E3 ag-1: inactive; NR2E3 ag-2: inactive; bovine MsrA act: inactive

Results for Cc1ccc(C(=O)C2=C(O)C(=O)N(Cc3cccnc3)C2c2cccc(Oc3ccccc3)c2)o1 (stereo unspecified) ?
MsrA inhibitor: inactive; GalR3 antagonist: inactive; NR2E3 ag-2: 52; NR2E3 agonist cf: 45; PPARg-NCOR2 ctr: 41

What do the screens show for `Cn1c(N)c(C(=O)CSc2nc(C3CC3)n(-c3ccccc3)n2)c(=O)[nH]c1=O`?
MsrA inhibitor: inactive; GalR3 antagonist: inactive; NadD block: inactive; NR2E3 ag-1: inactive; NR2E3 ag-2: 24; bovine MsrA act: inactive; NR2E3 agonist cf: inactive; PPARg-NCOR2 ctr: inactive

How did OC(c1ccc(OCc2ccccc2)cc1)c1nnc(-c2ccccc2)o1 (stereo unspecified) do in these assays?
MsrA inhibitor: inactive; GalR3 antagonist: inactive; NadD block: inactive; NR2E3 ag-1: inactive; NR2E3 ag-2: inactive; bovine MsrA act: inactive

Results for Nc1ccc2nc(-c3ccc(-c4nc5ccc(N)cc5[nH]4)cc3)[nH]c2c1 ?
MsrA inhibitor: inactive; GalR3 antagonist: inactive; NR2E3 ag-2: 24; NR2E3 agonist cf: inactive; PPARg-NCOR2 ctr: inactive

Results for CCOC(=O)C1Nc2ccc(C(=O)O)cc2C2C=CCC12 (stereo unspecified) ?
MsrA inhibitor: inactive; GalR3 antagonist: inactive; NadD block: inactive; NR2E3 ag-1: inactive; NR2E3 ag-2: 30; bovine MsrA act: inactive; NR2E3 agonist cf: inactive; PPARg-NCOR2 ctr: inactive

How did O=C(C1=C(O)C(=O)N(Cc2ccco2)C1c1ccccc1)c1cccs1 (stereo unspecified) do in these assays?
MsrA inhibitor: inactive; GalR3 antagonist: inactive; NadD block: inactive; NR2E3 ag-1: inactive; NR2E3 ag-2: 20; bovine MsrA act: inactive; NR2E3 agonist cf: inactive; PPARg-NCOR2 ctr: inactive

How did CC(=O)N1N=C(c2ccco2)CC1c1ccc(C)cc1 (stereo unspecified) do in these assays?
MsrA inhibitor: inactive; GalR3 antagonist: inactive; NadD block: inactive; NR2E3 ag-1: inactive; NR2E3 ag-2: inactive; bovine MsrA act: inactive

How did Cc1cc(=O)[nH]c(SCC(=O)Nc2ccc(F)cc2)c1C#N do in these assays?
MsrA inhibitor: inactive; GalR3 antagonist: inactive; NadD block: inactive; NR2E3 ag-1: inactive; NR2E3 ag-2: inactive; bovine MsrA act: inactive

Results for CCCOc1ccc(C2C(C(=O)c3ccc(C)o3)=C(O)C(=O)N2Cc2ccco2)cc1OCC (stereo unspecified) ?
MsrA inhibitor: inactive; GalR3 antagonist: inactive; NadD block: inactive; NR2E3 ag-1: inactive; NR2E3 ag-2: 24; bovine MsrA act: inactive; NR2E3 agonist cf: inactive; PPARg-NCOR2 ctr: inactive

Results for O=C(O)c1ccc2c(c1)C1C=CCC1C(c1ccncc1)N2 (stereo unspecified) ?
MsrA inhibitor: inactive; GalR3 antagonist: inactive; NadD block: inactive; NR2E3 ag-1: inactive; NR2E3 ag-2: 23; bovine MsrA act: inactive; NR2E3 agonist cf: inactive; PPARg-NCOR2 ctr: inactive

Results for CCSCCNC(=O)c1cncc(Br)c1 ?
MsrA inhibitor: inactive; GalR3 antagonist: inactive; NadD block: inactive; NR2E3 ag-1: inactive; NR2E3 ag-2: inactive; bovine MsrA act: inactive

What do the screens show for `CC(C)(C)NS(=O)(=O)c1ccc(NC(=O)c2cc(-c3ccccc3)nc3ccccc23)cc1`?
MsrA inhibitor: inactive; GalR3 antagonist: inactive; NadD block: inactive; NR2E3 ag-1: inactive; NR2E3 ag-2: inactive; bovine MsrA act: inactive

How did Cc1cc(C)nc(NC(=S)Nc2cccc(F)c2)c1 do in these assays?
MsrA inhibitor: inactive; GalR3 antagonist: inactive; NadD block: inactive; NR2E3 ag-1: inactive; NR2E3 ag-2: 21; bovine MsrA act: inactive; NR2E3 agonist cf: inactive; PPARg-NCOR2 ctr: 34

Results for COCCN1C(=O)C(O)=C(C(=O)c2ccco2)C1c1cccc(Oc2ccccc2)c1 (stereo unspecified) ?
MsrA inhibitor: inactive; GalR3 antagonist: inactive; NadD block: inactive; NR2E3 ag-1: inactive; NR2E3 ag-2: 23; bovine MsrA act: inactive; NR2E3 agonist cf: inactive; PPARg-NCOR2 ctr: 28

What do the screens show for `CN(CC(=O)Nc1ccc(F)cc1)C(=O)c1ccncc1`?
MsrA inhibitor: inactive; GalR3 antagonist: inactive; NadD block: inactive; NR2E3 ag-1: inactive; NR2E3 ag-2: inactive; bovine MsrA act: inactive

Results for O=c1c2cc(O)c(O)cc2oc2cc(O)c(C3OC(CO)C(O)C(O)C3O)c(O)c12 (stereo unspecified) ?
MsrA inhibitor: inactive; GalR3 antagonist: inactive; NadD block: inactive; NR2E3 ag-1: inactive; NR2E3 ag-2: 29; bovine MsrA act: inactive; NR2E3 agonist cf: 20; PPARg-NCOR2 ctr: inactive

Results for COc1ccc(NC(=O)C(Cl)=C(Cl)Cl)cn1 ?
MsrA inhibitor: inactive; GalR3 antagonist: inactive; NadD block: inactive; NR2E3 ag-1: inactive; bovine MsrA act: inactive

What do the screens show for `Cc1ccc(C(=O)c2ccccc2C(=O)O)c(O)c1`?
MsrA inhibitor: inactive; GalR3 antagonist: inactive; NadD block: inactive; NR2E3 ag-1: inactive; NR2E3 ag-2: inactive; bovine MsrA act: inactive

Results for CCCOc1cccc(-c2cc(C(=O)N/N=C/c3ccccn3)c3ccccc3n2)c1 ?
MsrA inhibitor: inactive; GalR3 antagonist: inactive; NadD block: inactive; NR2E3 ag-1: inactive; bovine MsrA act: inactive

Results for N=c1c(S(=O)(=O)c2ccccc2)cc2c(=O)n3ccccc3nc2n1Cc1ccco1 ?
MsrA inhibitor: inactive; GalR3 antagonist: inactive; NadD block: inactive; NR2E3 ag-1: inactive; NR2E3 ag-2: inactive; bovine MsrA act: inactive

Screening results as filed in PubChem.
